CHRM4 PAM: human M4 muscarinic receptor positive allosteric modulators, primary screen, CHO-K1 cells, Fluo-8 calcium fluorescence | Muscarinic acetylcholine receptor M4 (Homo sapiens), P08173 | CHO-K1 hM4/Gqi5, ACh EC20; 0% = ACh EC20, 100% = maximal ACh | activation, % at 3 µM | 0.4% of 360,000 active | AID 624126, 2012;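 active means activation above its plate's cutoff, the mean activation of sample wells plus 3 SD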
M5 PAM: human M5 muscarinic receptor positive allosteric modulators, primary screen, CHO-K1 cells, Fluo-8 calcium fluorescence; CHO-K1 hM5, ACh EC20 PAM; 0% = ACh EC20, 100% = ACh EC100; activation, % at 3 µM; 0.3% of 360,000 active; AID 624038, 2012;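 active means activation above the run cutoff, the mean activation of all test compounds plus 3 SD, cut at about 18% in these data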
Target sequence (P08912 whole entry, looked up): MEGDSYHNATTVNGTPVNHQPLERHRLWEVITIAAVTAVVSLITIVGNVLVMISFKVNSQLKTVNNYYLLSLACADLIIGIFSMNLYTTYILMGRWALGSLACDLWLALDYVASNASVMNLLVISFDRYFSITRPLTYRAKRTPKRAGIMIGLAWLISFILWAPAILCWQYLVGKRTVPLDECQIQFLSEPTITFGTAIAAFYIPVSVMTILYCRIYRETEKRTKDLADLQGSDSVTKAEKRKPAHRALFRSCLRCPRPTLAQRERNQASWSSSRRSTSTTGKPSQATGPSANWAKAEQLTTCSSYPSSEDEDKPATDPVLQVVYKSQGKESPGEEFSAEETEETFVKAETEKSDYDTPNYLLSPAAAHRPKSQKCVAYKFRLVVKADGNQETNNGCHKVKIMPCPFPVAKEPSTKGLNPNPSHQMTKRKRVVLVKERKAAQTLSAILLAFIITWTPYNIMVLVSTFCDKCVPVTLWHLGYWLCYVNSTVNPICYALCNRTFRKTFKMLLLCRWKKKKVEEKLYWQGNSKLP
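System: CHO-K1 hM5 cells. Reagent: acetylcholine, EC20 level. Compound dosing: single dose, 3 µM nominal final test concentration. Timing: Post-acetylcholine fluorescence recording 140 s. Detection: Fluo-8 calcium fluorescence. Read-out: % activation, ACh-normalized. Benchmarks: ACh EC20 and EC100 wells. Repeats: singlicate, one well per test compound.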
M4 antag: human M4 muscarinic receptor antagonists, primary screen, CHO cells, Fluo-8 calcium fluorescence; inhibition, % at 3 µM; 0.73% of 360,000 active; CHO-hM4 cells, ACh EC80; Muscarinic acetylcholine receptor M4 (Homo sapiens), P08173; AID 624125, 2012;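 active means inhibition above its plate's cutoff, the mean inhibition of sample wells plus 3 SD, cut at about 27% in these data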
CHRM5 agonist: human M5 muscarinic receptor agonists, primary screen, CHO-K1 cells, Fluo-8 calcium fluorescence | Muscarinic acetylcholine receptor M5 (Homo sapiens), P08912 | CHO-K1 hM5 cells; 0% DMSO wells, 100% maximal acetylcholine response | activation, % at 3 µM | 0.19% of 360,000 active;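 active means activation above the run's mean over test compounds plus 3 SD, cut at about 23% in these data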;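 further: signal is peak over basal fluorescence ratio across the kinetic read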
M5 antag: human M5 muscarinic receptor antagonists, primary screen, CHO cells, Fluo-8 calcium fluorescence; CHO-hM5 cells, ACh EC80; inhibition, % at 3 µM; 0.59% of 360,000 active;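 active means inhibition above a per-plate cutoff, the mean of that plate's test compounds plus 3 SD, cut at about 27% in these data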
CHRM4 agonist: human M4 muscarinic receptor agonists, primary screen, CHO-K1 cells, Fluo-8 calcium fluorescence; Muscarinic acetylcholine receptor M4 (Homo sapiens), P08173; CHO-K1 hM4/Gqi5; vehicle 0%, full acetylcholine response 100%; activation, % at 3 µM; 0.14% of 360,000 active;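 active means activation above the run mean over all test wells plus 3 SD, cut at about 32% in these data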;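 further: peak over basal fluorescence ratio per well then scaled between controls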
Large screens that a line does not name were inactive; ! = not active in a repeat. Only some compounds are listed: those with a hit (about 1.8% of all), similar ones and a draw of the others.

CC(C)(C)c1ccc(S(=O)(=O)N2CCC(O)(c3ccc(Cl)cc3)CC2)cc1	M5 antag 30.3
CCOc1ccc(NCc2cccn2-c2nnc(N3CCC(C(=O)NCCCN4CC(C)CC(C)C4)CC3)s2)cc1 (stereo unspecified)	M4 antag 34
NCC1CCC(C(=O)Oc2ccc(CCC(=O)O)cc2)CC1 (stereo unspecified)	CHRM5 agonist 24
NC(=O)c1ccsc1NC(=O)COC(=O)c1ccc(Cl)cc1	none
O=C(O)C1C(c2ccccc2)C(C(=O)Oc2ccccc2)C1c1ccccc1 (stereo unspecified)	none
O=C(c1ccc(-c2cc(O)c3ncccc3c2)cc1)N1CCNCC1	none
COCCCN(C(C)=O)c1nc(-c2ccccc2)cs1	CHRM4 PAM 44
COc1ccc(CCNC(=O)CCCCC(=O)NCCc2ccc(OC)cc2)cc1	none
Cc1cccc(OC(=O)C2C(c3ccccc3)C(C(=O)O)C2c2ccccc2)c1 (stereo unspecified)	CHRM4 PAM 31
CN(C)c1ccc(/C=C/C(=O)c2ccc3c(c2)OCO3)cc1	M4 antag 26.8, CHRM5 agonist 75.9, CHRM4 agonist 120.8
CCn1c(C)cc2c(c1=O)C(c1ccc3c(c1)OCO3)C(C#N)=C(N)O2 (stereo unspecified)	M4 antag 30
CN(Cc1ccc(F)cc1)C(=O)CNC(=O)C1CCCCC1	none
O=C(O)c1ccc(Cl)c(NC(=S)NC(=O)c2ccccc2[N+](=O)[O-])c1	none
CCN(CC)CCn1c(NCc2cccc(OC)c2OC)nc2ccccc21	M5 antag 31
O=C(Nc1ccc(Cl)c(Cl)c1)c1ccccc1	none
Cc1cccc(C(=O)NC(=S)NNC(=O)c2cccs2)c1	none
COc1ccc(Cl)cc1NC(=O)CN(C)CC(=O)NC(C)c1ccccc1 (stereo unspecified)	none
CC(=O)c1ccc(NC(=S)NC(C)c2ccc(Cl)cc2Cl)cc1 (stereo unspecified)	M5 antag 29.1
CC(C)NC(=O)C1(C)CN(S(C)(=O)=O)CC(=O)N1CCOc1ccccc1 (stereo unspecified)	none
OC(c1ccc(F)c(F)c1)c1nc(-c2ccccc2)cs1 (stereo unspecified)	none
COc1cc2nc(C3CCC3)nc(N3CCN(c4ccccc4OC)CC3)c2cc1OC	M4 antag 43
C1=C\CCC2(OCCO2)C2(CC/1)OCCO2	none
CCOc1ccc(C(=O)NCc2ccccn2)cc1	CHRM4 PAM 31
CC(=O)Nc1ccc(S(=O)(=O)NC2=C(N3CCN(Cc4ccccc4)CC3)C(=O)c3ccccc3C2=O)cc1	M4 antag 31!
COc1ccc(C(=O)N2CCN(c3nc4cc(C)cc(C)c4cc3C#N)CC2)cc1	none
Cc1ccc(CN2CCNC(=O)C2CC(=O)N(C)C(C2CC2)C2CC2)o1 (stereo unspecified)	none
O=C1CCC(C(=O)N2CCCCO2)CN1Cc1cccc(F)c1 (stereo unspecified)	none
CCOc1ccc(/C=C/C(=O)c2c(O)c3ccccc3oc2=O)cc1	none
CN1C(=O)c2ccc(C(=O)NCc3ccco3)cc2C1=O	none
CC(=O)C1(O)CCC2C3CC(C)C4=CC(=O)CCC4(C)C3CCC21C (stereo unspecified)	M4 antag 44
